In the library only some 1.6% were active in any assay of this set; here they are far more common.
S1P2 ag: agonists of human S1P2 receptor. S1P2-expressing cell line, agonist reporter read-out. activation, % at 4.5 µM. hit rate 0.46% among 97,000. AID 729; in the data active = activation above about 16%;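 also: 0% = vehicle low control and 100% = maximal reference agonist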
GALR2 antag: GALR2 (human) receptor antagonism; O43603; GALR2-expressing cells, antagonist mode; inhibition, % at 4 µM; hit rate 0.39% among 140,000; in the data active = inhibition above about 27%;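 also: cells stimulated with galanin 1-16 at roughly its EC80; 0% = agonist challenge control and 100% = basal control without agonist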
Target sequence (O43603 whole entry, looked up): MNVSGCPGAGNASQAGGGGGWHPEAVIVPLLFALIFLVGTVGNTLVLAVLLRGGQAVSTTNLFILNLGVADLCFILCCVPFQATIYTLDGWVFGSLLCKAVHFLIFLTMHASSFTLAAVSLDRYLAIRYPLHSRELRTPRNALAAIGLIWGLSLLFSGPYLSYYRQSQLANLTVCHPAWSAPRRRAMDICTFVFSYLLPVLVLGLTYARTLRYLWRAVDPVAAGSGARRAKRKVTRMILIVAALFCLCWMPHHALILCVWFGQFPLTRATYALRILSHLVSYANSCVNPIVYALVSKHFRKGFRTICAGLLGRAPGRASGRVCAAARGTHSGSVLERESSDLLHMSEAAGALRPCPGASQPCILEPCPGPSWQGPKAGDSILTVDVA
Rev-RRE block: HIV Rev-RRE protein-RNA interaction inhibition | AID 704 | inhibition, % at 8 µM | P05866 | Rev peptide-RRE RNA binding, FRET | hit rate 0.79% among 97,000;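 active = inhibition above the screen-wide mean plus 3 SD, cut at about 35% in these data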;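 also: 0% = median DMSO wells and 100% = median Neomycin B control wells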
Target sequence (P05866 whole entry, looked up): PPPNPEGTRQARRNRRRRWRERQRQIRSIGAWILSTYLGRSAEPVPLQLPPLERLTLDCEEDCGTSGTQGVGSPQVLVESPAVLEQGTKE
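Test system: labelled RRE RNA duplex and labelled Rev peptide. Times: 5 min compound–RNA preincubation, then 15 min with peptide, 25 °C. Doses: single-dose 8 µM. Measured by: FRET, excitation 480 nm, emission 540 nm donor and 671 nm acceptor. Measure: % inhibition of FRET ratio versus controls.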
GALR2 ag: activates the human galanin receptor 2; GALR2-expressing cells, agonist activation read-out; hit rate 0.48% among 140,000; activation, % (concentration not given with the values); AID 803; in the data active = activation above about 5%, passing the limit was not always enough;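 also: 0% = vehicle buffer wells and 100% = reference agonist at full effect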
S1P2 antag: S1P2 (human) receptor antagonism. O95136. cell-based S1P2 antagonist assay, inhibition at 5 uM. inhibition, % at 5 µM. hit rate 0.21% among 97,000. AID 736; in the data active = inhibition above about 45%;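 also: CRE beta-lactamase reporter cells expressing human S1P2 stimulated with S1P; 0% = agonist at EC80 alone and 100% = agonist plus reference antagonist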
GALR2 ag confirm: confirmation of human galanin receptor 2 (GALR2) agonists. shares compounds with GALR2 ag. GALR2-expressing cells, agonist activation. activation, % at 5.6 µM. hit rate 10% among 460. AID 864; in the data active = activation above about 8.4%;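 also: 0% = buffer-only vehicle wells and 100% = full reference agonist response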
BLA activ ctr: activates beta-lactamase reporter in GALR2 agonist counterscreen; shares compounds with GALR2 ag; CHO NFAT-bla reporter, beta-lactamase FRET activation; activation, % at 5.6 µM; hit rate 10% among 460;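 active = activation above the screen-wide mean activation plus 3 SD, cut at about 8% in these data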;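 also: 0% = DMSO with PBS wells and 100% = thapsigargin positive control wells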
* = called active by the depositor; . = no result given; [ ] = dose if it differs, or a comment.

SMILES | S1P2 ag | GALR2 antag | Rev-RRE block | GALR2 ag | S1P2 antag | others
Cc1cccn2c(=O)c3c(nc12)N1CCC(Cc2ccccc2)CC1C1(C3)C(=O)N(C)C(=O)N(C)C1=O (centres undefined) | 17.4* | -8.9 | 7.8 | 1.9 | 4.3
C=CCn1c(=O)c(C=Nc2cccc([N+](=O)[O-])c2)c(O)n(CCCC)c1=O | -5.0 | -14.9 | 45.0* | -1.5 | 15.1
Nc1c(C(=O)NCCCc2ccccc2)c2nc3ccccc3nc2n1Cc1cccs1 | 83.7* | -2.9 | 19.5 | 32.1* | -62.6
CC(C)OCCCNC(=O)c1c(N)n(CC2CCCO2)c2nc3ccccc3nc12 (centres undefined) | 18.1* | -11.9 | 12.0 | 11.5* | -15.5
CCN(c1ccc(C(O)(C(=O)OC)C(F)(F)F)cc1)S(=O)(=O)c1ccccc1 (centres undefined) | . | 7.4 | . | 16.3* | . | GALR2 ag confirm=-0.3;BLA activ ctr=-1.0
CCn1c(O)c(C(=O)CC2NCCc3ccccc32)c(=O)n(CC)c1=S (centres undefined) | -4.1 | 1.4 | 48.4* | -2.9 | 17.8
O=C1NC(=O)N(c2ccccc2)C(=O)/C1=C/c1ccc(Sc2ccccc2)o1 | 0.2 | -6.4 | 20.2 | -1.5 | 47.2*
CCOc1ccc(-n2c(O)c(C=Nc3ccc(N(CC)CC)cc3)c(=O)[nH]c2=O)cc1 | -4.2 | -15.2 | 71.4* | -1.2 | 22.8
CCCCN1C(=N)C(CC)(CC)C(=O)NC1=O | . | -1.4 | . | -0.3 | .
COCC(C)OC(=O)c1c(N)n(Cc2ccco2)c2nc3ccccc3nc12 (centres undefined) | 5.6 | -5.2 | 23.3 | 1.8 | -2.5
COc1ccccc1CCNC1C2CC3CC(C2)CC1C3 (centres undefined) | . | 10.8 | . | 0.2 | .
COc1cc(/C=C(/C)[N+](=O)[O-])ccc1OCc1ccccc1Cl | . | 3.9 | . | 10.6* | . | GALR2 ag confirm=-0.5;BLA activ ctr=-9.0
COCCNCCOc1ccc(C(C)(C)c2ccccc2)cc1 | . | -8.8 | . | 1.0 | .
COCCCn1c(N)c(C(=O)NCCC(C)C)c2nc3ccccc3nc21 | 28.6* | -14.9 | 6.0 | 33.1* | -31.0
CCCCn1c(NC(=O)c2ccco2)c(C(=O)OCC)c2nc3ccccc3nc21 | -2.6 | 0.9 | 30.3 | 0.0 | 16.9
CCCCn1c(N)c(C(=O)NCc2cccs2)c2nc3ccccc3nc21 | 18.3* | -10.9 | 12.1 | 35.6* | -2.6
COc1ccc(Cn2c(N)c(C(=O)NCc3ccco3)c3nc4ccccc4nc32)cc1 | 12.9 | -10.8 | 29.6 | 12.7* | -9.3 | GALR2 ag confirm=8.6*;BLA activ ctr=15.8*
Nc1c(C(=O)NCc2ccco2)c2nc3ccccc3nc2n1Cc1ccc(F)cc1 | 48.0* | -17.8 | 24.3 | 27.8* | -50.6
CN1C(=O)C(=Cc2ccc(N3CCCCC3)o2)C(=O)N(C)C1=S | -2.8 | 5.9 | 120.5*[fluorescence artefact?] | 1.4 | -6.6
CCn1c(O)c(/C=N/N2CCOCC2)c(=O)n(CC)c1=S | . | -2.5 | . | -2.0 | .
CN1C(=O)C(=Cc2ccccc2OCc2ccccc2Cl)C(=O)N(C)C1=O | . | -3.6 | . | -1.2 | .
CCN(CC)c1ccc(N=Cc2c(O)n(-c3ccccc3C)c(=O)[nH]c2=O)cc1 | -4.6 | -9.2 | 65.6* | -2.2 | 0.2
CCOC(=O)c1c(NC(=O)C(c2ccccc2)c2ccccc2)sc2c1C1CCN2CC1 | -2.2 | 9.1 | 0.1 | 0.9 | -2.1
CCOCCCn1c(N)c(C(=O)Nc2sc3c(c2C(=O)OC)CCCC3)c2nc3ccccc3nc21 | 0.6 | 3.4 | 48.7* | 0.0 | 17.6
CCC(=NCCCn1ccnc1)c1c(O)n(Cc2ccccc2)c(=O)[nH]c1=O | -3.8 | -12.7 | 4.7 | -0.2 | -10.1
SMILES | S1P2 ag | GALR2 antag | Rev-RRE block | GALR2 ag | S1P2 antag | others
CCCCCCn1c(N)c(C(=O)NCCN2CCOCC2)c2nc3ccccc3nc21 | 29.5* | -5.9 | 7.1 | 20.4* | -27.3
O=C(CCCN1CCC2(CC1)C(=O)NCN2c1ccccc1)c1ccc(F)cc1 | . | 10.2 | . | 15.8* | . | GALR2 ag confirm=8.8*;BLA activ ctr=13.9*
N#Cc1cc2c(nc1SCC(=O)Nc1cc(Cl)ccc1Cl)C1CCN2CC1 | 13.9 | 3.3 | 10.4 | 10.9 | -46.8 | GALR2 ag confirm=1.2;BLA activ ctr=1.3
O=C(O)c1nonc1-c1nonc1C(=O)O | -7.6 | 6.5 | -1.0 | -0.6 | 3.0
Nc1c(C(=O)NCc2ccco2)c2nc3ccccc3nc2n1CCN1CCOCC1 | 4.9 | -21.2 | 14.7 | 3.4 | -30.1
CCn1c(O)c(C=Nc2ccc(N3CCOCC3)cc2)c(=O)n(CC)c1=S | -10.8 | -0.9 | 97.8*[fluorescence artefact?] | -2.0 | 26.1
CN1CCC(OC(=O)C2c3ccccc3Oc3ccccc32)CC1 | -2.2 | -8.1 | -3.5 | -0.3 | 1.5
Cc1nn(Cc2ccc(Cl)cc2Cl)c(Cl)c1C(=O)Nc1ccc(OC(F)F)cc1 | . | 10.0 | . | 0.6 | .
CCCCCn1c(N)c(C(=O)NCCN2CCOCC2)c2nc3ccccc3nc21 | 16.4* | -11.1 | 17.4 | 5.7 | -12.8
CC1=C(C(=O)N2CCC3(CC2)OCCO3)C2(CCC(C)CC2)OC1=O (centres undefined) | -2.4 | -12.3 | 4.3 | -1.1 | 8.0
COc1ccc(CCNC(=O)c2c(N)n(CCN3CCOCC3)c3nc4ccccc4nc23)cc1OC | 6.0 | -12.0 | 4.4 | 4.2 | 0.6
CC(C)N1C(=O)/C(=C/C=C/c2ccco2)C(=O)N(Cc2ccco2)C1=O | -3.6 | -8.9 | 52.8* | -1.0 | -7.3
O=C1NC(=O)N(c2ccc3c(c2)OCO3)C(=O)/C1=C/c1ccc(N2CCCCC2)o1 | -3.0 | -10.8 | 124.3*[fluorescence artefact?] | -1.1 | -0.8
CC(C)Cc1[nH]c(=O)c(C#N)c2c1CCC2 | -9.5 | 1.5 | 3.0 | -2.6 | 9.8
C=CCn1c(=O)c(C=Nc2c(OC)cccc2[N+](=O)[O-])c(O)n(CCCC)c1=O | . | -6.9 | . | -0.3 | .
CCC(C)N1CCN(C(=O)Cc2ccccc2)CC1 (centres undefined) | -7.0 | 4.4 | 5.2 | -1.8 | -11.2
COc1cc2c(cc1OC)C(C(=O)NCCC(C)C)C1CCCCN1C2=O (centres undefined) | . | 1.4 | . | -1.2 | .
Cc1ccnc(-n2c(C)cc(C=C3C(=O)N(C)C(=S)N(C)C3=O)c2C)c1 | -6.2 | 1.1 | 51.9* | -2.1 | 7.2
CN(C)P(=O)(C(Cl)=C(N1CCCCC1)N1CCCCC1)N(C)C | -2.9 | -1.8 | 0.4 | -0.7 | -14.7
CCCNC(=O)c1c(N)n(CC2CCCO2)c2nc3ccccc3nc12 (centres undefined) | 7.3 | 6.6 | 13.0 | 7.8 | -14.3
CN(C)CCc1nc2ccccc2c(=O)n1-c1ccccc1 | 4.1 | -15.2 | -0.5 | 31.5* | -12.2 | GALR2 ag confirm=-0.9;BLA activ ctr=-1.4
CCCCNC(=O)c1c(N)n(Cc2ccc3c(c2)OCO3)c2nc3ccccc3nc12 | 38.0* | -4.0 | 12.9 | 6.8* | -35.7
CCN1/C(=C\C=C\C2=[N+](CC)c3ccccc3C2(C)C)C(C)(C)c2ccccc21 | -5.0 | -9.5 | 57.1*[fluorescence artefact?] | 2.5 | 105.7*
CCOC(=O)c1c(N)n(Cc2ccco2)c2nc3ccccc3nc12 | 1.1 | 14.8 | 18.0 | 1.7 | -16.6
CCCCCn1c(N)c(C(=O)NCc2cccs2)c2nc3ccccc3nc21 | 13.0 | -0.4 | 9.9 | 1.8 | -13.5
O=C(COc1ccccc1)Nc1ccc(Cl)cc1C(=O)c1ccccc1 | . | 7.5 | . | 0.2 | .

Screening results from PubChem.
